A short description of data set [1]: Ratio of drug level in heart to blood in rat at 1.1 to 2.2, iv after 60 mins. In kind it is ADME, organism-based. The note with it: heart and blood (heart-to-blood ratio). An outline of the steps:
(§1)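 Five rats per tracer received 1.1–2.2 MBq (30–60 µCi) of the 18F-labeled rhodamine ester in 100 µL 10% EtOH/saline through the tail vein after 0.2 µm filtration. They were killed by CO2 asphyxia at 60 min p.i. Excised tissues were weighed and counted for 18F. %ID/g was calculated against an injectate standard. Heart-to-blood ratios were derived from these values.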

The test system of the next data set is Muscle tissue. Put plainly: Biodistribution in rat muscle at 1.1 to 2.2, iv after 60 mins. In kind it is ADME, organism-based. The settings on record: in vivo, 1 h. An outline of the steps:
as §1

Another data set deals with Rattus norvegicus. Put plainly: Biodistribution in rat gut at 1.1 to 2.2, iv after 60 mins. In kind it is ADME, organism-based. The settings on record: in vivo, 1 h. An outline of the steps:
as §1

Data set [2] concerns Liver. Put plainly: Biodistribution in rat liver at 1.1 to 2.2, iv after 60 mins. The data set is classed as ADME, organism-based. The note with it: in vivo, 1 h. An outline of the steps:
as §1

The test system of the next data set is Blood. Put plainly: Biodistribution in rat blood at 1.1 to 2.2, iv after 60 mins. In kind it is ADME, organism-based. The note with it: in vivo, 1 h. An outline of the steps:
as §1

For data set [3], the system named is Liver. Put plainly: Drug uptake in rat liver at 3.7 to 5.6 MBq after 30 mins by PET analysis. The note with it: in vivo, 0.5 h. The data set is classed as ADME, tissue-based. An outline of the steps: (§2)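 Each group of at least five rats was injected with 100 µL of filtered tracer (3.7–5.6 MBq, 100–150 µCi) in 10% EtOH/saline under isoflurane anesthesia (2–4% in air). MicroPET acquisition began as soon as possible after injection and ran 60 min in list mode. Images were reconstructed by 2D OSEM as one 60 min image or six 10 min frames. Time-activity curves for organs were expressed as kBq/cm3.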

The next data set has as its system Heart. Put plainly: Drug uptake in rat heart at 3.7 to 5.6 MBq after 5 mins by PET analysis. The data set is classed as ADME, tissue-based. The settings on record: in vivo. An outline of the steps:
as §2

The subject of the next data set is Kidney. Put plainly: Drug excretion in rat kidney at 3.7 to 5.6 MBq after 60 mins by PET analysis. In kind it is ADME, tissue-based. The note with it: in vivo, 1 h. An outline of the steps:
as §2

Data set [4] in a line: Drug excretion in rat gut at 3.7 to 5.6 MBq after 60 mins by PET analysis. The data set is classed as ADME, tissue-based. The settings on record: in vivo, 1 h. An outline of the steps: as §2
Data set [5] deals with Liver. Put plainly: Drug uptake in rat liver at 3.7 to 5.6 MBq after 60 mins by PET analysis. The data set is classed as ADME, tissue-based. The note with it: in vivo, 1 h. An outline of the steps: as §2
Data set [6] can be described thus: Drug uptake in rat myocardium at 3.7 to 5.6 MBq after 60 mins by PET analysis. The data set is classed as ADME, tissue-based. The note with it: in vivo, 1 h. An outline of the steps: as §2
A short description of data set [7]: Metabolic stability of the compound in human serum at 3.7 to 5.6 MBq after 120 mins. The settings on record: read-out: Stability. The data set is classed as ADME, cell-free. An outline of the steps:
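Tracer (3.7–5.6 MBq) in 20 µL 10% EtOH/PBS was added to 200 µL of mouse, rat or human serum, or to PBS, prewarmed to 37°C, then shaken and incubated at 37°C. At 15, 30, 60 and 120 min, aliquots were quenched with cold ethanol and kept on ice. Samples were filtered (30 kD cutoff, 4°C), diluted with water and analysed by radio-HPLC for intact tracer.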

A short description of data set [8]: Metabolic stability of the compound in mouse serum at 3.7 to 5.6 MBq after 120 mins. The data set is classed as ADME, cell-free. The settings on record: read-out: Stability. An outline of the steps:
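Radiotracer (3.7–5.6 MBq) in 10% EtOH/PBS was added to serum pre-equilibrated at 37°C, shaken and incubated at 37°C. Aliquots were taken at 15, 30, 60 and 120 min and quenched with cold absolute EtOH. They were held on ice for 5 min, passed through a 30 kD cutoff filter at 4°C, and the water-diluted filtrate was analysed by radio-HPLC for intact tracer. A PBS incubation ran in parallel.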

For data set [9], the system named is Liver. Put plainly: Drug uptake in rat liver at 3.7 to 5.6 MBq after 5 mins by PET analysis. The settings on record: in vivo. The data set is classed as ADME, tissue-based. An outline of the steps: as §2
A further data set has as its system Spleen (mouse). Put plainly: Drug uptake in mouse spleen at 3.7 to 5.6 MBq after 60 mins by PET analysis. The note with it: in vivo, 1 h.
The next data set concerns Kidney (mouse). The experiment in a line: Drug uptake in mouse kidney at 3.7 to 5.6 MBq after 60 mins by PET analysis. The settings on record: in vivo, 1 h.
The next data set has as its system Intestine (mouse). The experiment in a line: Drug uptake in mouse intestine at 3.7 to 5.6 MBq after 60 mins by PET analysis. The note with it: in vivo, 1 h.
Another data set relates to Gall bladder (mouse). Put plainly: Drug uptake in mouse gall bladder at 3.7 to 5.6 MBq after 60 mins by PET analysis. The settings on record: in vivo, 1 h.
Data set [10] in a line: Ratio of drug level in heart to blood in Sprague-Dawley rat after 60 mins. The data set is classed as ADME. The note with it: heart and blood (heart-to-blood ratio).
Data set [11] deals with Nucleic Acid. Put plainly: Ratio of drug level in heart to liver in Sprague-Dawley rat after 60 mins. The data set is classed as ADME, tissue-based. The settings on record: in vivo, 1 h.
Data set [12] relates to Nucleic Acid. Put plainly: Ratio of drug level in heart to liver in Wistar rat after 60 mins. The note with it: in vivo, 1 h. In kind it is ADME, tissue-based.
Data set [13] deals with Nucleic Acid. Put plainly: Ratio of drug level in heart to bone in rat at 1.1 to 2.2, iv after 60 mins. In kind it is ADME, organism-based. The note with it: in vivo, 1 h. An outline of the steps: (§3)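 Five rats per compound each received 1.1–2.2 MBq of tracer in 10% EtOH/saline by tail vein. They were killed by CO2 at 60 min p.i., and selected tissues were excised, weighed and counted for 18F. %ID/g was calculated against a standard prepared from the injectate. Unpaired two-tailed t test.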

Data set [14] concerns Nucleic Acid. The experiment in a line: Ratio of drug level in heart to liver in rat at 1.1 to 2.2, iv after 60 mins. The data set is classed as ADME, organism-based. The settings on record: in vivo, 1 h. An outline of the steps:
as §3

The subject of data set [15] is Nucleic Acid. The experiment in a line: Ratio of drug level in heart to lung in rat at 1.1 to 2.2, iv after 60 mins. The settings on record: in vivo, 1 h. The data set is classed as ADME, organism-based. An outline of the steps:
as §3

Data set [16] in a line: Ratio of drug level in heart to blood in Sprague-Dawley rat after 5 mins. In kind it is ADME. The note with it: heart and blood (heart-to-blood ratio).

We go through 6 compounds from ChEMBL document CHEMBL2176917, “Effect of the prosthetic group on the pharmacologic properties of 18F-labeled rhodamine B, a potential myocardial perfusion agent for positron emission tomography (PET)” (J Med Chem, 2012).

For the compound `CCN(CC)c1ccc2c(-c3ccccc3C(=O)OCCOCC[18F])c3ccc(=[N+](CC)CC)cc-3oc2c1.Cc1ccc(S(=O)(=O)[O-])cc1`, the Kp (usually tissue or fluid exposure divided by exposure in the circulation) at 1 h in [1] came out at 10. The Drug uptake with Muscle tissue is 0.54 % ID/g; with Rattus norvegicus it was 1.69 % ID/g; in the data set with Liver [2] it was 0.49 % ID/g; with Blood it was 0.25 % ID/g; in the data set on Liver [3] it was “Active”; in the data set with Heart, 69 kBq/cm3. The Drug uptake entry with Liver [5] was “Active”; in [6], “Active”; in the data set with Liver [9], 59 kBq/cm3; with Spleen (mouse), “Active”; in the data set on Kidney (mouse), “Active”; with Intestine (mouse), “Active”. Moreover, the Drug uptake result in the data set on Gall bladder (mouse) is “Active”. Moreover, the Drug excretion entry (in the data set with Kidney; in data set [4]) was “Active” each time. Besides, the remaining at 2 h in data set [7] and in data set [8] was 97.1% throughout.

Regarding `CCN(CC)c1ccc2c(-c3ccccc3C(=O)OCCOCCOCC[18F])c3ccc(=[N+](CC)CC)cc-3oc2c1.Cc1ccc(S(=O)(=O)[O-])cc1`, the Kp at 1 h in [1] was 5.4. Besides, the Drug uptake in the data set with Muscle tissue is 0.32 % ID/g; in the data set on Rattus norvegicus, 0.44 % ID/g; with Liver [2], 0.25 % ID/g; in the data set with Blood, 0.19 % ID/g; in the data set on Heart, 16 kBq/cm3; in the data set with Liver [5] it was “Active”. In addition, the Drug uptake result in [6] is “Active”; in the data set with Liver [9] it was 15 kBq/cm3; in the data set on Spleen (mouse), “Active”; in the data set on Kidney (mouse) it was “Active”; with Intestine (mouse) it was “Active”; in the data set on Gall bladder (mouse) it was “Active”. The Drug excretion result (with Kidney; in [4]) was “Active” throughout.

Take `CC(C)(C)n1ncc(OCc2ccc(COCC[18F])cc2)c(Cl)c1=O` [FLURPIRIDAZ F 18]: in data set [10], the Kp at 1 h is 13.7. The Ratio with Nucleic Acid [11] is given as 3.7; with Nucleic Acid [12], 5.4.

Take `CCN(CC)c1ccc2c(-c3ccccc3C(=O)OCC[18F])c3ccc(=[N+](CC)CC)cc-3oc2c1.Cc1ccc(S(=O)(=O)[O-])cc1`: the Ratio in the data set on Nucleic Acid [13] is reported as 4.6; in the data set with Nucleic Acid [14] it was 2.3; with Nucleic Acid [15], 1.6. Also, in data set [1], the Kp at 1 h stood at 25.8. Further, the Drug uptake with Muscle tissue is reported as 0.16 % ID/g; in the data set on Rattus norvegicus, 2.4 % ID/g; in the data set on Liver [2], 0.89 % ID/g; in the data set with Blood, 0.08 % ID/g; with Liver [5], “Active”. In data set [8], the remaining at 2 h came out at 25%.

Take `CCN(CC)c1ccc2c(-c3ccccc3C(=O)OCCC[18F])c3ccc(=[N+](CC)CC)cc-3oc2c1.Cc1ccc(S(=O)(=O)[O-])cc1`: in data set [1], the Kp at 1 h is 26.4. Further, the Drug uptake in the data set on Muscle tissue was 0.3 % ID/g; with Rattus norvegicus, 2.53 % ID/g; with Liver [2], 0.55 % ID/g; in the data set with Blood, 0.05 % ID/g; with Heart, 66 kBq/cm3; in the data set with Liver [5], “Active”. The figures for the Drug uptake result (in data set [6]; with Liver [9]) were “Active” and 65 kBq/cm3, respectively. Further, the Drug excretion entry (in the data set with Kidney; in [4]) was “Active” each time. Further, the remaining at 2 h in data set [7] came to 99%.

As for `[18F]c1ccc([P+](c2ccccc2)(c2ccccc2)c2ccccc2)cc1` [BFPET F-18], in data set [16], the Kp at 5 min stood at 11. Besides, the Kp at 1 h in data set [10] was 75. Moreover, the Ratio in the data set with Nucleic Acid [11] was determined as 9.2.
